Test system: MS2 coat protein
Test: apparent Kd, MS2 coat protein; higher = weaker binding; RNA-MaP array; FMN 200 µM where present
Method in brief: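 Designs on Illumina sequencing-chip clusters, transcribed by stalled E. coli RNA polymerase, were exposed to SNAP-549-labelled MS2 coat protein in doubling steps from 0.7 or 1.5 nM up to 3 µM, without and then with constant ligand. The buffer held 100 mM Tris-HCl pH 7.5, 80 mM KCl, 4 mM MgCl2, BSA, DTT, yeast tRNA and Tween-20. Apparent Kd values are medians of filtered per-cluster binding-curve fits to green signal normalised to red-channel RNA signal and control-cluster median Fmax.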

[1] = designed as: OFF switch for flavin mononucleotide, no ligand
[2] = ligand present: flavin mononucleotide, designed as: OFF switch for flavin mononucleotide
[3] = designed as: ON switch for flavin mononucleotide, no ligand
[4] = ligand present: flavin mononucleotide, designed as: ON switch for flavin mononucleotide

| Sequence | apparent Kd [1] [nM] | apparent Kd [2] [nM] | apparent Kd [3] [nM] | apparent Kd [4] [nM] |
| --- | --- | --- | --- | --- |
| CUCAUGUGAGGAUAUGUGAUCUGCUUUCUGUGUAGAUGAUCACAGAAGGCACAUGAGGAUCACCCAUGUAGAUC | 70.5 | 29.6 | – | – |
| CUCCCGAUCACAGGAUAUGCACAUACAAUUAAGGCAGAAGGGUGAUAGUCGGCCGGACAUGAGGAUCACCCAUGUGCAAGGAUA | – | – | 285 | 85.2 |
| CUCGCAGUAAUAGGAUAUCCACAUCCGUGGCCUGUGUGUGACUUAACAUGAGGAUCACCCAUGUUGGAGAAGGAUUACUCAAUA | 728 | 178 | – | – |
| CUCGGACAUGAGGAUCACCCAUGUGAGGAUAUGGUGCUAUCGUCAUUAGACGAUUGCGUUAGAAGGCAUAUUUU | 28.7 | 27.1 | – | – |
| CUCGGCGAGGGAGGAUAUCCCUAUGAGGCGGUGCAGCUCGGGAACAUGAGGAUCACCCAUGUAGCGGAGAAGGCCCAUACGCCU | 9.59 | 34.5 | – | – |
| CUCGUGUCAGGAUAUGGAAGGCCGUUUGAUUAACGAGGGUACUAGAAGGGACAUGAGGAUCACCCAUGUAAAAA | 37.7 | 57.6 | – | – |
| CUCGUGUUAGGAUAUCGUGGCUGGGCUGGGACGUCCGAUCGCGAGAAGGGACAUGAGGAUCACCCAUGUAAAAC | 36.7 | 86 | – | – |
| CUCUCUGAUCGAGGAUAUCGAGCUUCCGCCCUUCGAGAAGGCGACAUGAGGAUCACCCAUGUAAGGAGGACACUCACUCACACG | 26.4 | 22.5 | – | – |
| CUCUUGGCAGGAUAUGCUCUCUUAGACAUGAGGAUCACCCAUGUGCUCAUUCCUUCUUUUGCAGAAGGGCCUUAAC | 71.4 | 52.3 | – | – |
| CUCUUGGCAGGAUAUGCUCUUUUAGACAUGAGGAUCACCCAUGUGCUCAUUCCUUCUUUUGCAGAAGGGCCUUAAC | 73 | 54.7 | – | – |
| CUCUUGUCAGGAUAUUAUGGACGAUAGCAGGACUACGUCAGUGAGAAGGGACAUGAGGAUCACCCAUGUAAAAU | 82 | 67.2 | – | – |
| CUCUUGUGAGGAUAUGCUGCUCGUCACGAAAGUGAUGAGUAGCAGAAGGCACAUGAGGAUCACCCAUGUAAAUA | 93.7 | 21.7 | – | – |
| CUCUUGUUAGGAUAUCAAACUGGCAGCGGAGCUGGCAGAAGUGAGAAGGGACAUGAGGAUCACCCAUGUAAGAA | 69.2 | 228 | – | – |
| CUGAAGAUAUCAGGAUAUCUAUUUCCUACAUGAGGAUCACCCAUGUAGGUGAUCAGCCAAGUAAAGGAGAAGGGAUAUCUUUAG | – | – | 32.3 | 9.78 |
| CUGACAGCGCAGAAGGGAGAUCCUACAUGAGGAUCACCCAUGUGGGCUCUCAGGAUAUGCACGUGUAUACCGAAAGUGGUAUUG | – | – | 13.4 | 5.99 |
| CUGAUUUGCUAGAAGGGUGACAUGAGGAUCACCCAUGUGCGGGCAGACCUAUCUUCAUGCCCGCCACAGGAUAUAGCAAUUCGC | – | – | 38.3 | 48.2 |
| CUGCCGUAGGAGAAGGACGGCGGGUUAUUUUUUUACAUGAGGAUCACCCAUGUAGGAUAUCCUACGUCAGGCAACCUACUACAG | 6.36 | 9.54 | – | – |
| CUGGUUAGUCAGGAUAUCGUGUGGGUAAUUGUACGAGAAGGGACGACAUGAGGAUCACCCAUGUGGUCUUUGGG | 24.8 | 56.2 | – | – |
| CUGUGACGGAUCCAGAAUUACAACAUGAGGAUCACCCAUGUACAGGAUAUAGGGUUGAUAGGCGCCUAGAAGGGUAUGAUCACG | 156 | 177 | – | – |

| Sequence | apparent Kd [1] [nM] | apparent Kd [2] [nM] | apparent Kd [3] [nM] | apparent Kd [4] [nM] |
| --- | --- | --- | --- | --- |
| CUGUGACGGUGCGCAAGUGGACGGAGAAGGGUCACAUGAGGAUCACCCAUGUGGGCCUGCUAUUGACAGGAUAUCCGUUCGUAC | 5.94 | 6.46 | – | – |
| CUGUUAUAGGUCCAGAAUUACAACAUGAGGAUCACCCAUGUGCAGGAUAUCGGGUUGAUAGGCGACGAGAAGGGCAUAGUCACG | 76.5 | 79.2 | – | – |
| CUGUUAUAGGUCCAUUUUUACAACAUGAGGAUCACCCAUGUGCAGGAUAUCGUGUUAAUUUUCAUCGAGAAGGGCAUAGUCACG | 31.5 | 61.2 | – | – |
| CUGUUCACCAGUGGGCGACCACAUGAGGAUCACCCAUGUAGGGAGGAUAUGCCCGCGCAGCUGUAGCAGAAGGCCCUGCAAAUC | 21.2 | 125 | – | – |
| CUGUUGUGGUACUGCAUGGCUUGGAGAGAAGGGUGAUUCACAUGAGGAUCACCCAUGUAGGACUUACAGGAUAUUUCCGGGUCU | – | – | 62.6 | 100 |
| CUGUUUUUCGCAGGAUAUGCUCCUCCUUUAUUUGCAGAAGGGCGUUAAACAUGAGGAUCACCCAUGUAUGGUAAUGACUUUUUC | 20.6 | 67.8 | – | – |
| CUUAGACAUGAGGAUCACCCAUGUGAGGAUAUGAUGCAGCAGUGGUCUACGCUGUGCAUCAGAAGGCACAUGUG | 80.7 | 14.2 | – | – |
| CUUAUGUCAGGAUAUCAGUAGUAAAAAAAAAAAAUUACUACUGAGAAGGGACAUGAGGAUCACCCAUGUCCAUU | 30.9 | 31.2 | – | – |
| CUUAUUUUCGAAGGAUAUGGAUACAUGAGGAUCACCCAUGUAUAAAAUGAGAUCUAUUAUAUGAUCCAGAAGGUCGUUGUUUAU | 33.4 | 59.2 | – | – |
| CUUCGUAUAGAGGAUAUAGGAUACUGCGGUGUCCUAGAAGGCUGUACAUGAGGAUCACCCAUGUACUUCAGAUC | 12.6 | 17.9 | – | – |
| CUUCGUAUAGAGGAUAUAGGUUACCUCGGUAUCCUAGAAGGCUGUACAUGAGGAUCACCCAUGUACUUCAGAUC | 12.4 | 14.5 | – | – |
| CUUCUGUCAGGAUAUGCGAAUCACCACUGGGUCAGCGGUGAGCAGAAGGGACAUGAGGAUCACCCAUGUAAAGU | 40.5 | 171 | – | – |
| CUUUAAGUCGAGAAGGACAUGAGGAUCACCCAUGUAGGAUAUCGAUUAGCUUACAACCCGAGCCGCAUUGGUAUGACUGGUGGG | – | – | 12.9 | 6.23 |
| CUUUAGUGAGGAUAUGUGGCUUCGAUCGUGAGAUCGAGGCUACAGAAGGCACAUGAGGAUCACCCAUGUUCCUA | 16.6 | 59.4 | – | – |
| CUUUAGUGAGGAUAUGUGGCUUCGAUCGUGAGAUCGAGGCUACAGAAGGCACAUGAGGAUCACCCAUGUUCCUU | 14.5 | 32.9 | – | – |
| CUUUAUGUUGAGGAUAUGCACCAGCUCACUGACGCAGAAGGCGACACAUGAGGAUCACCCAUGUCAGUUCGCGU | 17.6 | 17.8 | – | – |
| CUUUCGUGAGGAUAUGAGGCUUCGAUCGUGAGAUCGAGGCUACAGAAGGCACAUGAGGAUCACCCAUGUUCCUC | 30.9 | 392 | – | – |
| CUUUUGUGAGGAUAUCAGUAGUAAAGAAAUAAAAUUACUACUGAGAAGGCACAUGAGGAUCACCCAUGUUCCUC | 36.2 | 192 | – | – |
| CUUUUGUGAGGAUAUCAGUAGUAAUACAAUAGUAUUACUACUGAGAAGGCACAUGAGGAUCACCCAUGUUCCUU | 16 | 29.5 | – | – |

| Sequence | apparent Kd [1] [nM] | apparent Kd [2] [nM] | apparent Kd [3] [nM] | apparent Kd [4] [nM] |
| --- | --- | --- | --- | --- |
| CUUUUGUGAGGAUAUCAUUAGUAAAUAAAUAAAAUUACUACUGAGAAGGCACAUGAGGAUCACCCAUGUUCCUC | 33.9 | 159 | – | – |
| CUUUUGUGAGGAUAUUAGUAGUAAAUAAAUAAAAUUACUACUGAGAAGGCACAUGAGGAUCACCCAUGUUCCUU | 12.6 | 38 | – | – |
| GAAAACGCAGAGGAUAUUUCAGAUCCUAGCUGCAAAGAAGGCUGCACAUGAGGAUCACCCAUGUGGUCCUGAAG | 65.1 | 155 | – | – |
| GAAAUACAUGAGGAUCACCCAUGUAAGGAUAUGCUAGCGGUCGGCUGACUGACUGCUAGCAGAAGGUACAUGAU | 80.9 | 108 | – | – |
| GAACGAUUGCCUACAUGAGGAUCACCCAUGUGGCUGACAAGCAGAAGGGCGGGUUUCAUUCUCCCGUAGGAUAUGCGCGUUCCA | – | – | 6.89 | 5.14 |
| GAAGAUAUAGGAUAUACAUGAGGAUCACCCAUGUGAGUACGCAAGGCUAGAUCGCUUUGUAGAAGGAUAUACCG | 38.5 | 40.8 | – | – |
| GAAUAAUUGAUCCUUUUUUAUUACAUGAGGAUCACCCAUGUGCAGGAUAUCGAUUGUUGUAGUUUCGAGAAGGGCAAGAACUGU | 187 | 280 | – | – |
| GAAUGAAAGCAGAAGGCCGCACAUGAGGAUCACCCAUGUGAAAACAGAUGGAGGAUAUGCGAACGUUCGCUUUGAAAAGUAAAG | – | – | 13.5 | 6.35 |
| GAAUGUCGGGUAGGAUAUGACGUGCCACGGAGGUCAGAAGGGCCACGACAUGAGGAUCACCCAUGUACUGUAUUCCUUUUUCAA | 22.9 | 60.4 | – | – |
| GAAUUAUUGAUCCAAUUUUACAACAUGAGGAUCACCCAUGUGCAGGAUAUCGUGUGUUUUAUAUUCGAGAAGGGCAUGAACUUU | 213 | 495 | – | – |
| GACAUCGCAGGAUAUUAUUGUUUGUACAUGAGGAUCACCCAUGUUAAUUGGGUUAGUGUUUAAGAAGGGCGGUGUC | 1340 | 901 | – | – |
| GACAUUAUAGGAUAUACAUGAGGAUCACCCAUGUCCGGCGGCCACCGCCAUUCACUGUGUAGAAGGGUAGUUUG | 87.9 | 68.8 | – | – |
| GACCCAAAUGAGAAGGUGUGUAUAAAUUAUAUACAAGGAUAUCGGUCGAGCGUGUUGACAUGAGGAUCACCCAUGUUGUGGGUU | – | – | 57.1 | 25.7 |
| GACCUAUAGGUAGGAUAUCAUUGCGAUUAGCUAUGAGAAGGACCACAUGAGGAUCACCCAUGUCCUCUAAUUAGCCAUUUGGUC | 380 | 1040 | – | – |
| GACGAAUAGCUAGGAUAUCGUAAAUCAUUGGUAGUCUCUAUUCACAUGAGGAUCACCCAUGUAAUCGAGAAGGAGCACUCGUUC | 80.4 | 240 | – | – |
| GACGUCGGAAGUCGACGCCACUACAAGGAUAUGCACAUGAGGAUCACCCAUGUUACGAAAUCGUAGCAGAAGGUGUAGUCGUCU | – | – | 245 | 24 |
| GACUGCAUGUAAGGAUAUCGACUGGAUAACAGUCGAGAAGGUACAUGAGGAUCACCCAUGUAAUAAGAUCAAUAAUAAGCAGUC | 14.4 | 31.3 | – | – |
| GACUGCCGAGGAUAUACAUGAGGAUCACCCAUGUGCUUCAGCAUUUUUUAAUGCAUGGGUAGAAGGCGGUAGUC | 32.6 | 68.5 | – | – |
